Drawing on ChEMBL document CHEMBL5260818, “Anti-influenza activity of diazaadamantanes combined with monoterpene moieties” (Bioorg Med Chem Lett, 2017), this text covers IC50, selectivity ratio and CC50 for 14 compounds.

Data set [1] relates to Influenza A virus. Briefly: Antiviral activity against Influenza A virus A A/California/07/09 (H1N1)pdm09. Format: functional, organism-based.
In data set [2] the test system is Influenza A virus. Briefly: Antiviral activity against Influenza A virus A/Puerto Rico/8/34 (H1N1) infected in MDCK cells assessed as inhibition of viral growth preincubated with cells for 1 hrs followed by compound addition and measured after 24 hrs by TCD titration based assay. The data set is classed as functional, organism-based. The procedure, abridged:
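Compounds dissolved in DMSO and diluted in MEM with 1 μg/ml trypsin, then added to MDCK cells for 1 h at 36 °C before infection (moi 0.01). Cultures were kept 24 h at 36 °C, 5% CO2. Supernatant virus progeny was grown in MDCK cells for 48 h, then titred by hemagglutination. Each concentration was run in triplicate, and IC50 was calculated.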

Data set [3] is described as follows: Selectivity index, ratio of CC50 for cytotoxicity against MDCK cells to IC50 for antiviral activity against Influenza A virus A/Puerto Rico/8/34 (H1N1) infected in MDCK cells assessed as inhibition of viral growth. The data set is classed as toxicity, cell-based. To be noted: dog, read-out: Ratio CC50/IC50. Summed up:
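SI is CC50 (MTT, uninfected MDCK, 48 h) divided by IC50 (hemagglutination titre of progeny virus from MDCK cells infected at moi 0.01 after 1 h compound pre-incubation), both from triplicate concentration series.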

Data set [4] in a line: Cytotoxicity against MDCK cells incubated for 48 hrs by MTT assay. Format: toxicity, cell-based, Canis lupus familiaris. The note with it: dog. Summed up:
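Uninfected MDCK cells were exposed to the dissolved compounds for 48 h at 36 °C, 5% CO2. Cells were washed twice with PBS, then given MTT ([…] in PBS) for 1 h. Formazan was dissolved in DMSO and OD read at 535 nm against concentration. Three parallels per concentration, and CC50 was calculated.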

Molecules are shown by their SMILES.

For the compound `CC(C)=CCCC(C)CCNC1C2CC3CC(C2)CC1C3` (stereo unspecified), the midpoint of inhibition in the data set with Influenza A virus [1], the IC50, lay at 18 µM.
In the case of `CC(C)=CCC/C(C)=C\C1N2CC3(C)CN1CC(C)(C2)C3=O` (stereo unspecified), in the data set on Influenza A virus [2], the IC50 was more than 99 µM. Further, the selectivity ratio in data set [3] came to 2. Moreover, the CC50 at 48 h in data set [4] came to 242 µM.
For `CC(C)=CCCC(C)CC1N2CC3(C)CN1CC(C)(C2)C3=O` (stereo unspecified), in that order: 66 µM, 3 and 178 µM.
On the same counts, the results for `CC12CN3CC(C)(CN(C1)C3C1=CC(=O)[C@H]3C[C@@H]1C3(C)C)C2=O` (stereo partly specified) are 113 µM, 8 and 907 µM.
On the same counts, the results for `CC(CCCC(C)(C)O)CC1N2CC3(C)CN1CC(C)(C2)C3=O` (stereo unspecified) are 260 µM, 3 and more than 904 µM.
For the compound `CC1=CC[C@@H](CC2N3CC4(C)CN2CC(C)(C3)C4=O)C1(C)C` (stereo partly specified), the IC50 in the data set with Influenza A virus [2] was more than 331 µM. For the same compound, in data set [3], the selectivity ratio is less than 2. In addition, half-maximal cytotoxicity in data set [4] (CC50 at 48 h) was put at 533 µM.
On the same counts, the results for `CC12CN3CN(C1)CC(C)(C3)C2NCC1=CC[C@H]2C[C@@H]1C2(C)C` (stereo partly specified) are 64 µM, 3 and 196 µM.
For the compound `CC12CN3CC(C)(CN(C1)C3C1=CC[C@H]3C[C@@H]1C3(C)C)C2=O` (stereo partly specified), in the data set on Influenza A virus [2], the IC50 was more than 1000 µM. Also, the CC50 at 48 h in data set [4] is more than 1000 µM.
With `CC(=O)[C@@H]1C[C@H](CC2N3CC4(C)CN2CC(C)(C3)C4=O)C1(C)C` (stereo partly specified), in the data set on Influenza A virus [2], the IC50 is more than 943 µM. In data set [4], the half-maximal cytotoxic concentration (CC50) at 48 h is more than 943 µM.
With `CC12CN3CN(C1)CC(C)(C3)C2N` (stereo unspecified), the IC50 in the data set on Influenza A virus [2] is 143 µM. Moreover, in data set [3], the selectivity ratio is more than 13. The compound also came in with a CC50 at 48 h in data set [4] of more than 1820 µM.
On the same counts, the results for `CC(CCCC(C)(C)O)CCNC1C2(C)CN3CN(C2)CC1(C)C3` (stereo unspecified) are 134 µM, 7 and 979 µM.
On the same counts, the results for `CC(C)=CCCC(C)CCNC1C2(C)CN3CN(C2)CC1(C)C3` (stereo unspecified) are 8 µM, 30 and 239 µM.
For `CC(C)=CCC/C(C)=C\CNC1C2(C)CN3CN(C2)CC1(C)C3` (stereo unspecified), the IC50 in the data set with Influenza A virus [2] is more than 1040 µM. Besides, the half-maximal cytotoxic concentration (CC50) at 48 h in data set [4] is more than 1040 µM.
For the compound `CC(N)C12CC3CC(CC(C3)C1)C2` (stereo unspecified) [RIMANTADINE], the IC50 with Influenza A virus [2] came out at 42 µM. Also, the selectivity ratio in data set [3] came to 8.
